Source: ChEMBL document CHEMBL1139583, “Design, synthesis and evaluation of racemic 1-(4-hydroxyphenyl)-2-[3-(substituted phenoxy)-2-hydroxy-1-propyl]amino-1-propanol hydrochlorides as novel uterine relaxants” (Bioorg Med Chem Lett, 2005)

Key:
Format in all cases: functional
Rattus norvegicus [1] = species on record: Rattus norvegicus; experiment: Inhibition of oxytocin induced contraction required for uterine relaxant activity in isolated rat uterus preparation
Rattus norvegicus [2] = species on record: Rattus norvegicus; experiment: cAmp released in rat at 10 mg
Method in brief: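 Oral dosing of virgin female Sprague–Dawley rats in oestrus. Rats killed 3 h later. Uterine strips weighed and homogenized in Tris–EDTA, then centrifuged at 12,000g. Supernatant TCA removed by ether extraction and pH set to 7.5. cAMP measured by [³H]cAMP competitive binding assay against 0–16 pmol standards, 2 h at 2–8 °C, charcoal separation, scintillation counting.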

Rattus norvegicus [3] = species on record: Rattus norvegicus; experiment: Delayed onset of labour in rat by comparing with control at 15 mg
Method in brief: (§1)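 Pregnant Sprague–Dawley rats, six per dose group, dosed orally at 10 and 15 mg/kg/day from gestation day 13 to 21. Reference agent given at 10 mg/kg/day p.o. Onset of labour compared with control.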

Rattus norvegicus [4] = species on record: Rattus norvegicus; experiment: Delayed onset of labour in rat by comparing with control at 10 mg; method in brief: as §1

| Structure (SMILES) | IC50 (Rattus norvegicus [1]) [µmol] | Activity (Rattus norvegicus [2]) [pmol] | Activity (Rattus norvegicus [3]) [h] | Activity (Rattus norvegicus [4]) [h] |
| --- | --- | --- | --- | --- |
| COCCc1ccc(OCC(O)CNC(C)C(O)c2ccc(O)cc2)cc1.Cl (centres undefined) | 6.02 | 3.66 | 33.7 | 27.1 |
| CC(NCC(O)COc1ccc(CC(N)=O)cc1)C(O)c1ccc(O)cc1.Cl (centres undefined) | 6.32 | 3.56 | 31.7 | 24 |
| CC(=O)Nc1ccc(OCC(O)CNC(C)C(O)c2ccc(O)cc2)cc1.Cl (centres undefined) | 6.07 | 3.48 | 31.8 | 25 |
| CC(=O)Nc1ccc(OCC(O)CNC(C)C(O)c2ccc(O)cc2)c(C(C)=O)c1.Cl (centres undefined) | 6.58 | 3.53 | 30.1 | 23.7 |
| CC(COc1ccccc1)NC(C)C(O)c1ccc(O)cc1.Cl (centres undefined) [ISOXSUPRINE HYDROCHLORIDE] | 9.15 | 5.03 |  | 31.6 |
